This is an account of results in ChEMBL document CHEMBL4177542, “A New Combination of a Pleuromutilin Derivative and Doxycycline for Treatment of Multidrug-Resistant Acinetobacter baumannii” (J Med Chem, 2017).

As usually defined, the MIC is the lowest concentration found to suppress growth. The IC50 is the concentration needed to halve the response being measured. As usually defined, the ED50 is the dose that gives a 50% effect, or the effect in half of the subjects.

Values after ≈ are worked out from the molar mass of the structure shown.

The subject of data set [1] is Acinetobacter baumannii. The data set is described as follows: Bactericidal activity against multidrug-resistant Acinetobacter baumannii ATCC BAA 18002 after 48 hrs by resazurin dye based broth microdilution method. The data set is classed as functional. To be noted: for MBC: read-out: MBC99.9. Summed up: (§1)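 Broth microdilution in tryptic soy broth. Mid-log cultures (OD600 0.5) treated with serial dilutions from a DMSO stock (1 mg per 100 μL) for 48 h at 37 °C. Resazurin (stock 0.02%) then added for 1 h at 37 °C. MIC is the lowest concentration staying blue; MBC is blue retained over 4 h (99.9% kill), with CFU plating when needed.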
(In general: Alamar Blue is a resazurin reagent that responds to reducing activity.)

The subject of data set [2] is Acinetobacter baumannii. Put plainly: Growth inhibition of multidrug-resistant Acinetobacter baumannii ATCC BAA 18002 after 48 hrs by resazurin dye based broth microdilution method. The data set is classed as functional. In a few lines: as §1
For a further data set, the system named is Vero. The data set is described as follows: Cytotoxicity against African green monkey Vero cells after 72 hrs by MTT assay. The data set is classed as cell-based, Chlorocebus sabaeus. Summed up: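 Vero (ATCC CCL-81) cells in Eagle's MEM with 10% FBS and penicillin-streptomycin, in 96-well plates. Serial dilutions from 0.78 to 200 μg/mL. Tunicamycin, colistin or tobramycin as controls on each plate. Viability by MTT, giving IC50.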
In general terms: Tetrazolium dyes change colour on reduction, which living cells bring about.

The test system of data set [3] is Acinetobacter baumannii. Put plainly: Growth inhibition of Acinetobacter baumannii ATCC 19606 after 48 hrs by resazurin dye based microdilution method. Format: functional. Summed up: (§2)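 A. baumannii ATCC 19606 grown in tryptic soy broth, 37 °C with shaking, to mid-log (OD 0.5). Cultures treated with serial dilutions of inhibitor (DMSO stock 1 mg/100 μL), 48 h at 37 °C. Resazurin then added, 1 h at 37 °C with shaking. MIC is the lowest concentration staying blue; MBC is blue retained over 4 h, with CFU plating if needed (99.9% kill).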

The subject of data set [4] is Acinetobacter baumannii. Put plainly: Antibacterial activity against Acinetobacter baumannii ATCC 19606 infected in C57BL/6 mouse assessed as survival rate at 6 mg/kg, ip administered as single dose measured for 5 days (reference value: <20%). Format: functional. To be noted: ATCC 19606 = CIP 70.34 = JCM 6841, ip, 120 h. Summed up:
(§3)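 C57BL/6 mice (n = 5 per group; 4 untreated controls) infected intraperitoneally with A. baumannii ATCC19606 grown at 37 °C and collected by centrifugation, at a dose giving 75% death. Single intraperitoneal dose (2 to 60 mg/kg) given 1 h after infection. Mice monitored for 5 days, with death as the end point; survival rate recorded.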

Data set [5] deals with Acinetobacter baumannii. The data set is described as follows: Bactericidal activity against Acinetobacter baumannii ATCC 19606 after 48 hrs by resazurin dye based microdilution method. To be noted: for MBC: ATCC 19606 = CIP 70.34 = JCM 6841, 48 h, read-out: MBC99.9. Format: functional. In a few lines:
as §2

Data set [6] is described as follows: Half life in Sprague-Dawley rat liver microsomes at 500 ng/ml by LC/MS analysis. The data set is classed as ADME, microsome. Summed up:
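Pooled Sprague-Dawley rat liver microsomes at 1 mg/mL protein in 100 mM phosphate, pH 7.4. Compound at 500 ng/mL final; verapamil as positive control. Pre-equilibrated 5 min at 37 °C, then 1 mM NADPH added. Triplicate samples at 0, 5, 10, 20, 30, 45 and 60 min, quenched in 4 volumes of cold methanol, analysed by LC-MS.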
Background: Microsomes from liver hold many membrane-bound enzymes, among them those of drug oxidation.

Data set [7] relates to Acinetobacter baumannii. Put plainly: Potentiation of doxycycline-induced antimicrobial activity against Acinetobacter baumannii ATCC 19606 at 0.78 ug/ml in presence of 0.025 ug/ml doxycycline by microdilution broth checkerboard method. The data set is classed as functional, ATCC 19606 = CIP 70.34 = JCM 6841. Summed up:
(§4)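 A. baumannii ATCC 19606 in a broth microdilution checkerboard with doxycycline, 96 concentration combinations. ΣFIC = C_A/MIC_A + C_B/MIC_B, taken for wells at the growth/no-growth interface; ΣFIC <0.5 counts as synergy.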

Data set [8] concerns Acinetobacter baumannii. Put plainly: Potentiation of doxycycline-induced antimicrobial activity against Acinetobacter baumannii ATCC 19606 at 1.56 ug/ml in presence of 0.05 ug/ml doxycycline by microdilution broth checkerboard method. Format: functional, ATCC 19606 = CIP 70.34 = JCM 6841. In a few lines: as §4
Data set [9] can be described thus: Solubility of the compound in water at 10 mg after 24 hrs by HPLC based shake flask method. Format: physicochemical.
Data set [10] relates to Pseudomonas aeruginosa. Put plainly: Bactericidal activity against Pseudomonas aeruginosa ATCC 27853 after 48 hrs by resazurin dye based microdilution method. The data set is classed as functional. To be noted: ATCC 27853, 48 h, read-out: MBC99.9. In a few lines:
as §1

The test system of data set [11] is Escherichia coli. The data set is described as follows: Growth inhibition of Escherichia coli ATCC 10798 after 48 hrs by resazurin dye based microdilution method. Format: functional. To be noted: ATCC 10798, 48 h. In a few lines:
as §1

Data set [12] has as its system Escherichia coli. Put plainly: Bactericidal activity against Escherichia coli ATCC 10798 after 48 hrs by resazurin dye based microdilution method. The data set is classed as functional. To be noted: ATCC 10798, 48 h, read-out: MBC99.9. In a few lines:
as §1

In data set [13] the test system is Staphylococcus aureus. Put plainly: Growth inhibition of Staphylococcus aureus ATCC 25923 after 48 hrs by resazurin dye based microdilution method. To be noted: ATCC 25923, 48 h. The data set is classed as functional. Summed up:
as §1

Data set [14] has as its system Staphylococcus aureus. The data set is described as follows: Bactericidal activity against Staphylococcus aureus ATCC 25923 after 48 hrs by resazurin dye based microdilution method. The data set is classed as functional. To be noted: ATCC 25923, 48 h, read-out: MBC99.9. Summed up: as §1
For data set [15], the system named is Acinetobacter baumannii. The data set is described as follows: Synergistic antibacterial activity against Acinetobacter baumannii ATCC 19606 infected in C57BL/6 mouse assessed as increase in survival rate at compound to doxycycline ratio of 35:1 administered ip as single dose measured for 5 days. Format: functional. To be noted: ATCC 19606 = CIP 70.34 = JCM 6841, ip, 120 h. Summed up:
as §3

The subject of data set [16] is Klebsiella pneumoniae. Put plainly: Bactericidal activity against Klebsiella pneumoniae ATCC 8047 after 48 hrs by resazurin dye based microdilution method. Format: functional. To be noted: ATCC 8047, 48 h, read-out: MBC99.9. Summed up: as §1
In data set [17] the test system is Klebsiella pneumoniae. Put plainly: Growth inhibition of Klebsiella pneumoniae ATCC 8047 after 48 hrs by resazurin dye based microdilution method. Format: functional. To be noted: ATCC 8047, 48 h. Summed up: as §1
Data set [18] deals with Pseudomonas aeruginosa. The data set is described as follows: Growth inhibition of Pseudomonas aeruginosa ATCC 27853 after 48 hrs by resazurin dye based microdilution method. Format: functional. To be noted: ATCC 27853, 48 h. Summed up:
as §1

Where [19] appears, read: Chlorocebus sabaeus, Vero, 72 h, read-out: IC50.
Setting [20] is: ATCC 19606 = CIP 70.34 = JCM 6841, 48 h.
Setting [21] is: ATCC 19606 = CIP 70.34 = JCM 6841.

On to `C=C[C@]1(C)C[C@@H](OC(=O)CSC(C)(C)CNC(=O)[C@H](NCCN)C(C)C)[C@]2(C)[C@H](C)CC[C@]3(CC[C@@H](O)[C@H]32)[C@@H](C)[C@@H]1O`, for which the MBC with Acinetobacter baumannii [1] is over 12.5 µg/mL. Moreover, the MIC in the data set with Acinetobacter baumannii [2] (ATCC BAA 18002, 48 h) is 3.15 µg/mL (≈ 5.16 µM).

Take `NC[C@H]1O[C@H](O[C@H]2[C@H](O)[C@@H](O[C@H]3O[C@H](CO)[C@@H](O)[C@H](N)[C@H]3O)[C@H](N)C[C@@H]2N)[C@H](N)C[C@@H]1O` [TOBRAMYCIN]: the concentration for half-maximal inhibition (IC50) in the data set with Vero (setting [19]) is over 200 µg/mL. The MBC in the data set with Acinetobacter baumannii [1] was over 25 µg/mL; in the data set on Acinetobacter baumannii [5], 12.5 µg/mL (≈ 26.7 µM). Also, the minimum inhibitory concentration (MIC) against Acinetobacter baumannii [3] (setting [20]) was 6.25 µg/mL (≈ 13.4 µM); against Acinetobacter baumannii [2] (ATCC BAA 18002, 48 h), over 25 µg/mL. In the data set with Acinetobacter baumannii [4], the survival at 6 mg/kg is 100%.

Consider COLISTIN [listing 1 of 2 here], for which the IC50 in the data set with Vero (vero) was over 200 µg/mL.

As to `CCCCCCCCCCCCC/C=C/C(=O)N[C@H]1[C@H](O[C@H]2O[C@H](CO)[C@@H](O)[C@H](O)[C@H]2NC(C)=O)O[C@H](CC(O)[C@H]2O[C@@H](n3ccc(=O)[nH]c3=O)[C@H](O)[C@@H]2O)[C@H](O)[C@@H]1O` (stereo partly drawn), in the data set on Vero (setting [19]), the IC50 was determined as 0.2 µg/mL (≈ 0.237 µM).

Regarding `C=C[C@]1(C)C[C@@H](OC(=O)CSC(C)(C)CNC(=O)[C@H](NC(=O)CN)C(C)C)[C@]2(C)[C@H](C)CC[C@]3(CC[C@@H](O)[C@H]32)[C@@H](C)[C@@H]1O`, the MBC in the data set with Acinetobacter baumannii [1] was over 12.5 µg/mL. Besides, the MIC against Acinetobacter baumannii [3] (setting [20]) was determined as 3.13 µg/mL (≈ 5.02 µM); with Acinetobacter baumannii [2] (ATCC BAA 18002, 48 h), 3.13 µg/mL (≈ 5.02 µM).

In the case of `C=C[C@]1(C)C[C@@H](OC(=O)CSC(C)(C)CNC(=O)[C@H](N)C(C)C)[C@]2(C)[C@H](C)CC[C@]3(CCC(=O)[C@H]32)[C@@H](C)[C@@H]1O` [VALNEMULIN], in the data set with Vero (setting [19]), the half-maximal inhibitory concentration (IC50) worked out at 14.9 µg/mL (≈ 26.4 µM). Also, the MBC in the data set on Acinetobacter baumannii [1] came to 25 µg/mL (≈ 44.3 µM); with Acinetobacter baumannii [5], 12.5 µg/mL (≈ 22.1 µM). Besides, the minimum inhibitory concentration (MIC) amounted to 3.13 µg/mL (≈ 5.54 µM) with Acinetobacter baumannii [3] (setting [20]) and 6.25 µg/mL (≈ 11.1 µM) in the data set on Acinetobacter baumannii [2] (ATCC BAA 18002, 48 h). Besides, the t1/2 in data set [6] turned out to be 0.58 min. Further, the “fractional inhibitory concentration index (FICI)” value in the data set with Acinetobacter baumannii [7] and in the data set on Acinetobacter baumannii [8] was 0.375 throughout. In addition, the solubility result in data set [9] is given as “Soluble”.

Regarding COLISTIN [listing 2 of 2 here], the MBC99.9 against Acinetobacter baumannii [1] came out at 25 µg/mL; against Acinetobacter baumannii [5] (setting [21]), 6.25 µg/mL. In addition, the MIC is 3.13 µg/mL in the data set on Acinetobacter baumannii [3] (setting [21]) and over 12.5 µg/mL in the data set with Acinetobacter baumannii [2].

Regarding `C[C@H]1c2cccc(O)c2C(=O)C2=C(O)[C@]3(O)C(=O)C(C(N)=O)=C(O)[C@@H](N(C)C)[C@@H]3[C@@H](O)[C@@H]21.O` [DOXYCYCLINE], the MBC is 25 µg/mL in the data set with Pseudomonas aeruginosa [10]; 6.25 µg/mL in the data set with Escherichia coli [12]; 0.4 µg/mL in the data set on Acinetobacter baumannii [5]; 12.5 µg/mL in the data set with Staphylococcus aureus [14]; 0.78 µg/mL in the data set with Klebsiella pneumoniae [16]. For the same compound, the MIC in the data set with Escherichia coli [11] is 3.13 µg/mL; against Acinetobacter baumannii [3] (setting [20]), 0.3 µg/mL; in the data set with Staphylococcus aureus [13], 3.13 µg/mL; against Acinetobacter baumannii [2] (ATCC BAA 18002, 48 h), over 25 µg/mL; with Klebsiella pneumoniae [17] it was 0.25 µg/mL; with Pseudomonas aeruginosa [18], 12.5 µg/mL. In the data set with Acinetobacter baumannii [15], the ED50 was under 2 mg/kg.
